The values that follow come from ChEMBL document CHEMBL4477191, “Haliclonadiamine Derivatives and 6-epi-Monanchorin from the Marine Sponge Halichondria panicea Collected at Iriomote Island” (J Nat Prod, 2016).

The subject of one experiment is Huh-7. In words: Cytotoxicity against human HuH7 cells assessed as reduction in cell viability after 72 hrs by WST-1 assay. In kind it is functional, cell-based. The following applies: Huh-7, 72 h. In short, it runs like this: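 Cells seeded at 1 × 10^4 per well, cultured overnight, then exposed to compound for 72 h. WST-1 (0.5 mM) with 1-PMS (0.02 mM) in medium added for 60 min at 37 °C. Absorbance read at 438 nm, reference 620 nm. Viability expressed as percent of 0.1% EtOH-treated controls. IC50 reported.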

For experiment [1], the system named is Mycolicibacterium smegmatis. Briefly: Antimycobacterial activity against Mycobacterium smegmatis NBRC 3207 at 10 ug/disc after 2 days by paper disc method. It counts as functional. Conditions: NBRC 3207, 48 h, read-out: IZ. In short, it runs like this: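 Paper disc diffusion. Strain kept in 20% glycerol at −80 °C, then grown 2 days at 37 °C in Middlebrook 7H9 broth with 0.05% polysorbate 80, 0.5% glycerol and 10% OADC. Adjusted to 1.0 × 10^6 CFU/mL and spread on the same medium with 1.5% agar. Sample in CH3OH dried onto 6 mm discs. Plates incubated 37 °C, 2 days. Inhibition zone read in mm. Streptomycin sulfate (5 μg/disc) positive control; CH3OH negative control.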

Experiment [2] relates to Mycolicibacterium smegmatis. In words: Antimycobacterial activity against Mycobacterium smegmatis NBRC 3207 at 10 to 20 ug/disc after 2 days by paper disc method. In kind it is functional, organism-based. A digest of the protocol: (§1)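 Strain stored in 20% glycerol at −80 °C. Grown in Middlebrook 7H9 broth with 0.05% polysorbate 80, 0.5% glycerol and 10% OADC at 37 °C for 2 days, then adjusted to 1.0 × 10^6 CFU/mL and spread on the same medium with 1.5% agar. Samples in CH3OH dried onto 6 mm filter discs, incubated 37 °C for 2 days. Read-out is inhibition zone (mm). Streptomycin sulfate 5 μg/disc as positive control, CH3OH as negative control.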

Experiment [3] concerns Mycolicibacterium smegmatis. In words: Antimycobacterial activity against Mycobacterium smegmatis NBRC 3207 at 5 ug/disc after 2 days by paper disc method. It counts as functional. The following applies: NBRC 3207, 48 h, read-out: IZ. In short, it runs like this: as §1

Structures can show the parent of a compound that is named as a salt. Active and inactive are the calls of the source. No cut-off for these calls is given here.

The term IC50 denotes the midpoint of a concentration-inhibition curve.

`N[C@@H]1C[C@@H]2CCCC[C@H]2[C@@H]1/C=C/C=C\[C@H]1[C@@H]2CCCC[C@H]2C[C@@H]1N`: the IC50 with Huh-7 came to 7.2 µM. In experiment [1], the zone of inhibition at 10 µg/disc amounted to 8 mm. For `C1=C\[C@H]2[C@@H]3CCCC[C@H]3C[C@@H]2NCCCN[C@@H]2C[C@@H]3CCCC[C@H]3[C@@H]2/C=C/1` the same measures were above 10 µM and 12 mm. For `C1=C\[C@H]2[C@@H]3CCCC[C@H]3C[C@H]2NCCCN[C@H]2C[C@@H]3CCCC[C@H]3[C@@H]2/C=C/1`, in that order: 6.7 µM and 7 mm. For `C1=C/[C@H]2[C@@H]3CCCC[C@H]3C[C@@H]2NCCCN[C@@H]2C[C@@H]3CCCC[C@H]3[C@@H]2/C=C/1` [HALICLONADIAMINE] the same measures were 3.6 µM and 16 mm. As for `N[C@@H]1C[C@@H]2CCCC[C@H]2[C@@H]1/C=C\C=C\[C@H]1[C@@H]2CCCC[C@H]2C[C@@H]1N`, the IC50 in the experiment with Huh-7 was 7.8 µM. Further, the zone of inhibition at 10 µg/disc in experiment [1] was 7 mm.

Take `CCCCC[C@H]1O[C@@H]2CC[C@H]1NC(=N)N2`: the IC50 with Huh-7 was above 10 µM. Moreover, in experiment [2], the inhibition result is “inactive”. For `CCCCC[C@@H]1O[C@@H]2CC[C@H]1NC(=N)N2`, in that order: above 10 µM and “inactive”.

In the case of `C1=C/[C@H]2[C@@H]3CCCC[C@H]3C[C@H]2NCCCN[C@@H]2C[C@@H]3CCCC[C@H]3[C@@H]2/C=C/1`, the IC50 in the experiment with Huh-7 was 3.9 µM. For the same compound, in experiment [1], the zone of inhibition at 10 µg/disc turned out to be 12 mm. In the case of `COc1cccc2c1C(=O)c1c(O)c3c(c(O)c1C2=O)C[C@@](O)(C(=O)CO)C[C@@H]3O[C@H]1C[C@H](N)[C@H](O)[C@H](C)O1` [DOXORUBICIN], in the experiment on Huh-7, the IC50 was 0.4 µM. For the compound `CN[C@@H]1[C@H](O[C@H]2[C@H](O[C@H]3[C@H](O)[C@@H](O)[C@H](N=C(N)N)[C@@H](O)[C@@H]3N=C(N)N)O[C@@H](C)[C@]2(O)C=O)O[C@@H](CO)[C@H](O)[C@H]1O` [STREPTOMYCIN SULFATE], the zone of inhibition at 5 µg/disc in experiment [3] turned out to be 30 mm.
